Assay results reported in ChEMBL document CHEMBL5661979, “Pharmacological inhibition of BMK1 suppresses tumor growth through promyelocytic leukemia protein” (Cancer Cell, 2010).
pIC50: −log10 of the molar value.

Key:
[1] = biological target: Cyclin-dependent kinase 2 (Homo sapiens, UniProt P24941); test: Inhibition of CDK2 K1 site in human HeLa cells lysate pre incubated for 15 mins followed by ATP acyl phosphate probe addition and measured after 10 mins by LC-MS/MS analysis; assay type: subcellular
Method in brief: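 KiNativ profiling in HeLa lysate (5 mg/mL total protein). Lysate incubated 15 min with inhibitor at 50, 10, 2, 0.8 or 0 μM. ATP or ADP acylphosphate probe then added (5 μM final) and reacted 10 min. Reaction stopped with urea and analysed by targeted MS, using up to four fragment ions per kinase peptide-probe conjugate. % inhibition taken against untreated lysate. Run in duplicate.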

[2] = biological target: STE20-like serine/threonine-protein kinase (Homo sapiens, UniProt Q9H2G2); test: Inhibition of SLK in human HeLa cells lysate at 2 uM pre incubated for 15 mins followed by ATP acyl phosphate probe addition and measured after 10 mins by LC-MS/MS analysis relative to control; assay type: subcellular; conditions: time 25.0 min
[3] = biological target: T1, Mitogen-activated protein kinase kinase kinase kinase 2 (Homo sapiens) (UniProt Q12851); test: Inhibition of GCK in human HeLa cells lysate at 10 uM pre incubated for 15 mins followed by ADP acyl phosphate probe addition and measured after 10 mins by LC-MS/MS analysis relative to control; assay type: subcellular; conditions: time 25.0 min
T1 sequence (whole entry): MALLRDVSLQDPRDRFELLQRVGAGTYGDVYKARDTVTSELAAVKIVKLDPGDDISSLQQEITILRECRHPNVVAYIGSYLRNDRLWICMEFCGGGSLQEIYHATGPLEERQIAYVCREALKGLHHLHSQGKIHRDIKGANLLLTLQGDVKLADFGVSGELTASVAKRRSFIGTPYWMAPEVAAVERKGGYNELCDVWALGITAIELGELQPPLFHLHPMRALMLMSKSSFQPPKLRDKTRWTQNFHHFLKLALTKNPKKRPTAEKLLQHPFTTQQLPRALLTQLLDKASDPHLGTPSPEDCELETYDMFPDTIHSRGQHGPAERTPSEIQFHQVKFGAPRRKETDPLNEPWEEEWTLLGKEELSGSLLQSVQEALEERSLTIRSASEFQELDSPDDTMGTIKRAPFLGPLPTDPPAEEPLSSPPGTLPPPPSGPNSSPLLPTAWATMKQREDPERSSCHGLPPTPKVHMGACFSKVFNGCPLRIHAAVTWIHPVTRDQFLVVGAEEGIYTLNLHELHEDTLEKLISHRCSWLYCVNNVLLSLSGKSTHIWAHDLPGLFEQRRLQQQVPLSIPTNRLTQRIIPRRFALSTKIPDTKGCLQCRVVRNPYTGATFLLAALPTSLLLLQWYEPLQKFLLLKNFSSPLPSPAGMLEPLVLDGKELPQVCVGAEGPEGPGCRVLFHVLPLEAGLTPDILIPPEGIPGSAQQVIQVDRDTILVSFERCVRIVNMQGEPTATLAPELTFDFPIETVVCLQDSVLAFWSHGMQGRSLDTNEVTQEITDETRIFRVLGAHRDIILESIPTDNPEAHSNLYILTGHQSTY

[4] = biological target: Serine/threonine-protein kinase PLK1 (Homo sapiens, UniProt P53350); test: Inhibition of PLK1 in human HeLa cells lysate at 10 uM pre incubated for 15 mins followed by ADP acyl phosphate probe addition and measured after 10 mins by LC-MS/MS analysis relative to control; assay type: subcellular; conditions: time 25.0 min
Serine/threonine-protein kinase PLK1, sequence (P53350 whole entry): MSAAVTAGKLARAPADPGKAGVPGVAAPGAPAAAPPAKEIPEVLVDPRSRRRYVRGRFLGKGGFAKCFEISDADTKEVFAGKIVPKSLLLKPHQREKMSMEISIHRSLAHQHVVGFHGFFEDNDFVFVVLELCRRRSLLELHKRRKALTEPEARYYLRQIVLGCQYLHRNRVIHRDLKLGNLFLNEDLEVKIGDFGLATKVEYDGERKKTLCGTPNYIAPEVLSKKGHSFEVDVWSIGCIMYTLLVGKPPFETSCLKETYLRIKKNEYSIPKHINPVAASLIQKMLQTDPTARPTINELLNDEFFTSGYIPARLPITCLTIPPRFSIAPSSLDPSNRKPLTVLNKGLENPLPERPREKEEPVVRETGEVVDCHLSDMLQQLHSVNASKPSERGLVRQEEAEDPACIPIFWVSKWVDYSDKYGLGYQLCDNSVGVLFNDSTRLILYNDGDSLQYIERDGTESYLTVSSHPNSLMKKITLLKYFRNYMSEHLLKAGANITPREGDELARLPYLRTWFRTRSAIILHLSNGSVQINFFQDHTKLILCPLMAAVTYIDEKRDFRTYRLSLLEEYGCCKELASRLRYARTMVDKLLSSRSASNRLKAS

[5] = biological target: Ribosomal protein S6 kinase beta-1 (Homo sapiens, UniProt P23443); test: Inhibition of P70S6K in human HeLa cells lysate at 10 uM pre incubated for 15 mins followed by ATP acyl phosphate probe addition and measured after 10 mins by LC-MS/MS analysis relative to control; assay type: subcellular; conditions: time 25.0 min
[6] = Inhibition of MAP3K2/MAP3K3 in human HeLa cells lysate pre incubated for 15 mins followed by ADP acyl phosphate probe addition and measured after 10 mins by LC-MS/MS analysis; assay type: subcellular
AMPK alpha1/alpha2 = AMPK alpha1/alpha2 (Homo sapiens, UniProt P54646+Q13131); test: Inhibition of AMPKalpha1/2 in human HeLa cells lysate pre incubated for 15 mins followed by ATP acyl phosphate probe addition and measured after 10 mins by LC-MS/MS analysis; assay type: subcellular
Method in brief: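 HeLa cell lysates (5 mg/mL total protein) were preincubated with inhibitor at 0, 0.8, 2, 10 or 50 μM for 15 min. ATP or ADP acylphosphate probe was then added (5 μM final) for 10 min, and reactions were stopped with urea. Up to four fragment ions per kinase probe-peptide were quantified by targeted MS. % inhibition was taken relative to untreated lysate. Run in duplicate.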

[7] = biological target: DNA-dependent protein kinase catalytic subunit (Homo sapiens, UniProt P78527); test: Inhibition of PRKDC in human HeLa cells lysate at 50 uM pre incubated for 15 mins followed by ADP acyl phosphate probe addition and measured after 10 mins by LC-MS/MS analysis relative to control; assay type: subcellular; conditions: time 25.0 min
DNA-dependent protein kinase catalytic subunit, sequence (P78527 whole entry): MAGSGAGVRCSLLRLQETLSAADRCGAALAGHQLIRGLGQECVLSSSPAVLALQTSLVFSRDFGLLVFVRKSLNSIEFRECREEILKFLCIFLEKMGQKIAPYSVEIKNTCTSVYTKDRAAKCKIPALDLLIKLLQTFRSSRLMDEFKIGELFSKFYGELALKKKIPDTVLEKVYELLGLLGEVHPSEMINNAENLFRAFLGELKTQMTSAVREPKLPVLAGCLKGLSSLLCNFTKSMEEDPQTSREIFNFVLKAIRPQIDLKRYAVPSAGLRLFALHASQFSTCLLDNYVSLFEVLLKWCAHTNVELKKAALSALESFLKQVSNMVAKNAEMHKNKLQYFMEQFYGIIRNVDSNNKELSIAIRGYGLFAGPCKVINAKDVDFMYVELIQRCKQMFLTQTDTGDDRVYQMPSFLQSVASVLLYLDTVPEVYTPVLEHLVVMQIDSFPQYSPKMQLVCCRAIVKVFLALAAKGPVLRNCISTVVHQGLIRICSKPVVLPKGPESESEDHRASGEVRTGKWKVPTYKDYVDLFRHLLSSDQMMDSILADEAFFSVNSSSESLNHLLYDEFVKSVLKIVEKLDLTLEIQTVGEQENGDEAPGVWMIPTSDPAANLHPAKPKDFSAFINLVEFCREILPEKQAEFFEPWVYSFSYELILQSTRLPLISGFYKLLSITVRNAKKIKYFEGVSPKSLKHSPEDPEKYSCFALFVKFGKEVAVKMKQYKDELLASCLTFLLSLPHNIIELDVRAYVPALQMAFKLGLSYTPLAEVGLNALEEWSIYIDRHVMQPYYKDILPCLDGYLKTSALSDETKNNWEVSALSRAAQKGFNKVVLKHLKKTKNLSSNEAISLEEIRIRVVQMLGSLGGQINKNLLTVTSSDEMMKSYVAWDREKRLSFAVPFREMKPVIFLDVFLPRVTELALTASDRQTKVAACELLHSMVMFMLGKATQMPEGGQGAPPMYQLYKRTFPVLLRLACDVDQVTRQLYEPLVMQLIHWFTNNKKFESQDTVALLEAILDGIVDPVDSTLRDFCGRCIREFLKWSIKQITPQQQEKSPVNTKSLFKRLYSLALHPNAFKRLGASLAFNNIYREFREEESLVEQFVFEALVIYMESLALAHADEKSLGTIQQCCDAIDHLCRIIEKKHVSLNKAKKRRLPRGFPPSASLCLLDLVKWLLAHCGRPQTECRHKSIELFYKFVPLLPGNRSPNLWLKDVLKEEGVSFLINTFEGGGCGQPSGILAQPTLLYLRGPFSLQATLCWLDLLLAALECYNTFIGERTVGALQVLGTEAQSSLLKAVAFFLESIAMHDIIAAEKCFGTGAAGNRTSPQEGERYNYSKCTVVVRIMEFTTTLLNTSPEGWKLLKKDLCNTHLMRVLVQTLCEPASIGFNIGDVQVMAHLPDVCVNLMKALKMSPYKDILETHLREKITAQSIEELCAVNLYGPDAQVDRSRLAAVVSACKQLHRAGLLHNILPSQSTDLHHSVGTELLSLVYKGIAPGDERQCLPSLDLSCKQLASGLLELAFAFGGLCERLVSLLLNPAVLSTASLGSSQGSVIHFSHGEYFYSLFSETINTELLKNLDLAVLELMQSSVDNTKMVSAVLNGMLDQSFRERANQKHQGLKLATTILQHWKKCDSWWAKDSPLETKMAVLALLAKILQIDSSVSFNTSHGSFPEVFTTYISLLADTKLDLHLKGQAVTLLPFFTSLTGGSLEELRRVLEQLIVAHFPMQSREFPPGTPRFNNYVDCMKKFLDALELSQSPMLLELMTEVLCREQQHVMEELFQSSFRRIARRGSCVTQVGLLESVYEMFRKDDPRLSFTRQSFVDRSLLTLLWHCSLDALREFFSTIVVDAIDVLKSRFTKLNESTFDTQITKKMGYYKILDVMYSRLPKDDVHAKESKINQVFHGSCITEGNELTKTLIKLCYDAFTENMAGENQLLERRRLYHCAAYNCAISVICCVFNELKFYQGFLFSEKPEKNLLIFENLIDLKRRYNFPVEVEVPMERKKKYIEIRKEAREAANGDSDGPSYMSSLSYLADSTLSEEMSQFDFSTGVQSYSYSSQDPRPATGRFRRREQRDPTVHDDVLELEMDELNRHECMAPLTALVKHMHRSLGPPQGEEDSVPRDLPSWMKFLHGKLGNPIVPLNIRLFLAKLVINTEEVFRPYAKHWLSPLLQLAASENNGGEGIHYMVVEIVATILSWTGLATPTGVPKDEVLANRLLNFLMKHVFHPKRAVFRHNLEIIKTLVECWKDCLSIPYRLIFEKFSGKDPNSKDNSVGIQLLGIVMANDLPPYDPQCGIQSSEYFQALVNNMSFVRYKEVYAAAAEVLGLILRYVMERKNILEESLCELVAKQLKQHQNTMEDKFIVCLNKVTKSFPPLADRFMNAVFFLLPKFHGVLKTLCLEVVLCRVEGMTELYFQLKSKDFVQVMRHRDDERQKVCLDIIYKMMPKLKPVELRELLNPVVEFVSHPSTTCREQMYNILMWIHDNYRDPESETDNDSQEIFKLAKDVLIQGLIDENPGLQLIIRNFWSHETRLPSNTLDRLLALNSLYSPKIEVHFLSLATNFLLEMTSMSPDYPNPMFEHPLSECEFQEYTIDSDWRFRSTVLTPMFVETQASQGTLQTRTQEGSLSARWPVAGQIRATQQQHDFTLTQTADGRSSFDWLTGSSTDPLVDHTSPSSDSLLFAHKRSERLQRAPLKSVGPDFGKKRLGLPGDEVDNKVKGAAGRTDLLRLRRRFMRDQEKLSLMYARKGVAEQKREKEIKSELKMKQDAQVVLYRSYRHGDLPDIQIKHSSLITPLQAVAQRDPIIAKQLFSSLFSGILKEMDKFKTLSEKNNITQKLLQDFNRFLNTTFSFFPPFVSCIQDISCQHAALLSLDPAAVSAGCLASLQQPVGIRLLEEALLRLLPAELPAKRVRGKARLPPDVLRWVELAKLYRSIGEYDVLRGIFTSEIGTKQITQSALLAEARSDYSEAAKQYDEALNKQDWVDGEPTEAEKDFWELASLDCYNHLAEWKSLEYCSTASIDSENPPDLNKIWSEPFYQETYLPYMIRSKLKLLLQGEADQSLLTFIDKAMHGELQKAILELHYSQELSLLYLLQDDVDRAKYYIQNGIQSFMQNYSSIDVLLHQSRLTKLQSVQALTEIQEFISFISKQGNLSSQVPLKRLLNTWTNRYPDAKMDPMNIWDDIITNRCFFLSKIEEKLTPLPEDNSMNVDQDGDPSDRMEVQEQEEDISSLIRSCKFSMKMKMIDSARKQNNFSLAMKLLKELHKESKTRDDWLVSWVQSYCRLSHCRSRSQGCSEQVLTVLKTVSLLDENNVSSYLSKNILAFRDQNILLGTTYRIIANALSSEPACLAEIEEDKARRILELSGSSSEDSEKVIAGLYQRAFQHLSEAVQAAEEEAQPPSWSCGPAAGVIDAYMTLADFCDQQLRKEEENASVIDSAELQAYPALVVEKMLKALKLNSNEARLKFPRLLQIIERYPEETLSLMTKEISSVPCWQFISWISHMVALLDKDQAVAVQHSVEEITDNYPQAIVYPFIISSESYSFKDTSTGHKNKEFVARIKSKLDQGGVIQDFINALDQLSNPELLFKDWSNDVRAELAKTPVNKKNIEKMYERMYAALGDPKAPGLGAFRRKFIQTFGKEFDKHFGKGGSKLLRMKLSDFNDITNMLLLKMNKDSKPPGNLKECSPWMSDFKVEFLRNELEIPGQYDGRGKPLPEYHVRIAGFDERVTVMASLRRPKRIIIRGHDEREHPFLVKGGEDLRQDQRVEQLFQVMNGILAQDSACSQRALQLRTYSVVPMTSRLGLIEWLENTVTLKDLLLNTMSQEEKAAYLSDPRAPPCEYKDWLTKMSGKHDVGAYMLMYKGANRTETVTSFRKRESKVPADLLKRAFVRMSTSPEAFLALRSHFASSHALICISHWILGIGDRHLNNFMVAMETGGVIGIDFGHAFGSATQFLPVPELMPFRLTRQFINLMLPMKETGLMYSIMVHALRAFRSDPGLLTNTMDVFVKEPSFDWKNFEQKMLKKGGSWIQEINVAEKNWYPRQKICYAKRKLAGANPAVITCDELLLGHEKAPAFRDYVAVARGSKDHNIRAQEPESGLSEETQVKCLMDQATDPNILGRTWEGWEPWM

[8] = biological target: Hepatocyte growth factor receptor (Homo sapiens, UniProt P08581); test: Inhibition of MET in human HeLa cells lysate at 2 uM pre incubated for 15 mins followed by ATP acyl phosphate probe addition and measured after 10 mins by LC-MS/MS analysis relative to control; assay type: subcellular; conditions: time 25.0 min
[9] = biological target: Serine/threonine-protein kinase B-raf (Homo sapiens, UniProt P15056); test: Inhibition of BRAF in human HeLa cells lysate at 10 uM pre incubated for 15 mins followed by ADP acyl phosphate probe addition and measured after 10 mins by LC-MS/MS analysis relative to control; assay type: subcellular; conditions: time 25.0 min
Method in brief: (§1)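 KiNativ-type profiling in HeLa lysate (5 mg/mL total protein). Lysate preincubated 15 min with inhibitor at 50, 10, 2, 0.8 or 0 μM, then ATP or ADP acylphosphate probe added (5 μM final) for 10 min. Reaction stopped with urea and analysed by targeted MS, using up to four fragment ions per kinase peptide-probe conjugate. % inhibition calculated against untreated lysate. Duplicate reactions.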

[10] = biological target: Serine/threonine-protein kinase Nek9 (Homo sapiens, UniProt Q8TD19); test: Inhibition of NEK9 in human HeLa cells lysate pre incubated for 15 mins followed by ATP acyl phosphate probe addition and measured after 10 mins by LC-MS/MS analysis; assay type: subcellular
[11] = biological target: Serine/threonine-protein kinase Nek4 (Homo sapiens, UniProt P51957); test: Inhibition of NEK4 in human HeLa cells lysate pre incubated for 15 mins followed by ATP acyl phosphate probe addition and measured after 10 mins by LC-MS/MS analysis; assay type: subcellular
[12] = biological target: Tyrosine-protein kinase receptor UFO (Homo sapiens) (UniProt P30530); test: Inhibition of AXL in human HeLa cells lysate at 2 uM pre incubated for 15 mins followed by ADP acyl phosphate probe addition and measured after 10 mins by LC-MS/MS analysis relative to control; assay type: subcellular; conditions: time 25.0 min; method in brief: as §1
[13] = Toxicity in C57Bl/6 mouse assessed as effect on sodium level at 50 mg/kg, ip for 14 days (reference value: 156 mM); assay type: organism-based; conditions: in vivo, 336 h, time 14 day
[14] = biological target: Mitogen-activated protein kinase kinase kinase 5 (Homo sapiens, UniProt Q99683); test: Inhibition of MAP3K5 in human HeLa cells lysate pre incubated for 15 mins followed by ATP acyl phosphate probe addition and measured after 10 mins by LC-MS/MS analysis; assay type: subcellular
[15] = Inhibition of PKD1/2 in human HeLa cells lysate at 10 uM pre incubated for 15 mins followed by ATP acyl phosphate probe addition and measured after 10 mins by LC-MS/MS analysis relative to control; conditions: 25 min, condition cancer

## CCOc1cc(N2CCC(O)CC2)ccc1Nc1ncc2c(n1)N(C)c1ccccc1C(=O)N2C
[1]
  pIC50: < 4.30
[2]
  inhibition: -6.5%
[3]
  inhibition: -8.4%
[4]
  inhibition: -0.6%
[5]
  inhibition: -9.6%
[6]
  pIC50: < 4.30
AMPK alpha1/alpha2
  pIC50: < 4.30
[7]
  inhibition: 2.9%
[8]
  inhibition: 38%
[9]
  inhibition: 2.3%
[10]
  pIC50: < 4.30
[11]
  pIC50: < 4.30
[12]
  inhibition: 13.1%
[13]
  Activity: 143 mM
[14]
  pIC50: < 4.30
[15]
  inhibition at 10 µM: -23%
